# A selection: hits, their analogues and other compounds. The true share with any hit is near 1.3%.
# C-LANA FP: inhibitors of KSHV C-LANA binding to DNA, primary screen, biochemical, fluorescence polarization, FAM-LBS DNA, MBP-C-LANA, single point. Kaposi's sarcoma herpesvirus LANA C-terminal domain (residues 932-1162) DNA binding. inhibition, % at 9 µM. hit rate 0.078% among 340,000;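 active = highest replicate inhibition at or above 60% at 9 µM, even if other replicates fall short; inactive = all replicates below 60% inhibition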;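 also: 0% = neutral control wells and 100% = 4 µM acridine orange control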
# Keap1-Nrf2 PPI: Keap1-Nrf2 protein-protein interaction inhibitors, primary screen, biochemical, fluorescence polarization, single point; inhibition, % at 9.4 µM; AID 504523, 2011; Kelch-like ECH-associated protein 1 (Homo sapiens), Q14145; Keap1 Kelch-Nrf2 peptide fluorescence polarization, 1536-well; hit rate 0.15% among 340,000; in the data active = inhibition above about 12%; inconclusive = no clear call, values can overlap the other calls; inactive = below about 7.3%;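 also: human Keap1 Kelch domain with fluorescein labeled Nrf2 9mer peptide probe; 0% = neutral control wells and 100% = peptide positive control; higher means more block of Keap1 binding to Nrf2 peptide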
# MEX-5 binding: MEX-5 zinc finger RNA-binding disruptors – biochemical, C. elegans, fluorescence polarization, MLPCN library, primary screen; Zinc finger protein mex-5 (Caenorhabditis elegans), Q9XUB2; MEX-5/FITC-TCR2 RNA binding; hits give low values; activity score (negative = inhibition of binding), % at 10 µM; hit rate 0.38% among 300,000; AID 1832, 2009;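 active = inhibition past about -25% in most replicates, and total fluorescence under double the plate's negative control median, limit read from the data; inconclusive = replicates evenly split on the limit, or fluorescence at least double controls; inactive = too little inhibition in most replicates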;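 also: 0% = DMSO and -100% = 5 µM competing unlabeled TCR2 RNA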
# T cell modulator: modulators of CD8 T cell-vesicle binding, primary screen, mouse 2C CD8+ T cells, flow cytometry; 2C CD8+ T cell-vesicle binding; hits give low values; response (vesicle binding), % at 7 µM; hit rate 0.068% among 330,000;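 active = response, share of CD8 T cells binding vesicles, and their 90th percentile fluorescence all below set limits, cut at about 80% in these data, passing the limit was not always enough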;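 also: values below 100% mean blocked vesicle binding to the CD8+ T cells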
#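 Assay system – 2C mouse CD8+ T cells · Also added – QL9-loaded Drosophila micro-vesicles · Timing – Cell–vesicle co-incubation 1.5 h at 37 °C, staining 20 min on ice · Signal – flow cytometry of vesicle-bound cells · Measure – percent CD8+ FL2 mean versus row control · Controls – Peptide-free naked vesicles (low) and QL9 vesicles with 0.7% DMSO vehicle (high)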
# EBV gp42 inh: Epstein-Barr virus gp42 inhibitors, primary screen, biochemical, uHTS, fluorescence polarization. Fluorescence polarization binding assay, mP read-out. inhibition, % (tested at 21.74 µM). hit rate 0.42% among 220,000; in the data active = inhibition above about 50%
# GRK2 aptamer HTS: compounds blocking aptamer binding on GRK2 – biochemical, human GRK2, bead flow cytometry, HTS, primary screen. hit rate 0.59% among 330,000. AID 488847, 2010. FAM-aptamer displacement from GRK2. inhibition of aptamer binding, % at 10 µM. Beta-adrenergic receptor kinase 1 (Homo sapiens), P25098;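 active = inhibition of aptamer binding above 40%, roughly 3 SD of noise, on plates passing a quality check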;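 also: median bead fluorescence of bound FAM aptamer so fluorescent compounds give negative values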
# Target sequence (P25098 whole entry, looked up): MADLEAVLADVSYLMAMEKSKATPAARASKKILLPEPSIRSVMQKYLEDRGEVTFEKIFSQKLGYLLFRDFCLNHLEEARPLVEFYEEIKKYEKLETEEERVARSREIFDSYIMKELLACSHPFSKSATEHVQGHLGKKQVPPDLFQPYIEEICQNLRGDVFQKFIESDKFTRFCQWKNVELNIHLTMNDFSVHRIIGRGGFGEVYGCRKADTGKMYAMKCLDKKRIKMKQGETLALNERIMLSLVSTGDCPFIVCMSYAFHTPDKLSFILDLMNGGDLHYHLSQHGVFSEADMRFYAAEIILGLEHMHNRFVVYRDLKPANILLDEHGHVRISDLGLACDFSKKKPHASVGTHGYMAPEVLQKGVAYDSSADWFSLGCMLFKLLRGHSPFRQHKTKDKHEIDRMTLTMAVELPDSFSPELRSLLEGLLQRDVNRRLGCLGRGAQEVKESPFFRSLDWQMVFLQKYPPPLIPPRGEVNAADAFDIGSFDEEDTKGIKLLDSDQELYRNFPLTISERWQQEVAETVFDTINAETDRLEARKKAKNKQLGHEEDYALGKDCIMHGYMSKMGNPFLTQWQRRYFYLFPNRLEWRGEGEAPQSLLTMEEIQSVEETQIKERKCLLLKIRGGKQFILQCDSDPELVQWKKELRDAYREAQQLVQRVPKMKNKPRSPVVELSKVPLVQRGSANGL
# * = called active by the depositor; i = inactive; u = inconclusive; x = no result shown.
SMILES,C-LANA FP,Keap1-Nrf2 PPI,MEX-5 binding,T cell modulator,EBV gp42 inh,GRK2 aptamer HTS
CCn1c(SCC(=O)N2CCOCC2)nnc1-c1ccco1,0.9,-6.1,2.4,995.2,x,7.0
CCSc1nnc(-c2sc3nnc(-c4ccccc4)c(-c4ccccc4)c3c2N)o1,4.6,-5.3,u,262.3,166.6*,37.0
CCCCCC(=O)NC(CC(=O)OC)c1ccc2c(c1)OCO2 (stereo unspecified),-0.1,-3.6,0.2,117.4,1.0,4.0
C=CCn1c(O)c(N=NC(=O)CNC(=O)/C=C/c2ccco2)c2ccccc21,-0.9,1.2,-1.3,226.6,62.2*,23.0
Cn1c(/N=C/c2c(O)ccc3ccccc23)nc2ccccc21,0.0,-1.1,x,253.8,157.3*,3.0
CCCn1c(SCCc2ccccc2)nc2c1c(=O)[nH]c(=O)n2C,-0.8,0.3,-1.1,i,115.0*,0.0
CCn1nnnc1Oc1ccc(Cl)cc1,-1.0,-2.5,-2.3,421.7,-22.2,2.0
O=S(=O)(O)c1cc(O)c2ccc(Nc3ccccc3)cc2c1,92.2*,2.6,x,x,x,x
COc1cc(/C=C2\SC(=O)N(Cc3ccc(F)cc3)C2=O)cc([N+](=O)[O-])c1O,-2.0,-3.1,-0.5,x,58.5*,x
O=C(O)CCn1c(=S)oc2ccccc21,3.1,-6.5,1.7,672.7,-17.4,2.0
CCn1c(CSc2nnc3ccccn23)nc2cc(C(=O)O)ccc21,2.8,-0.9,-20.7,176.9,83.0*,0.0
Cc1cccc(C(=O)NC2CC3CCCC(C2)N3C(=O)NC2CCCCC2)c1 (stereo unspecified),-0.6,-6.8,-2.1,234.2,-27.8,0.0
CSc1nc(N(C)CCO)c2sc3nc(-c4ccco4)c4c(c3c2n1)CCC4,-2.2,-2.6,-2.9,387.0,87.0*,0.0
CCOC(=O)CN1C(=O)S/C(=C/c2ccc(OC)c([N+](=O)[O-])c2)C1=O,1.6,-7.9,1.4,285.7,7.7,1.0
CCOC(=O)c1c(C)nc(C)c(C(=O)OCC)c1-c1ccc(O)c(OC)c1,-2.3,-1.9,0.9,559.8,-15.0,0.0
C=CC(C)(C)c1c(O)c(CC=C(C)C)c(O)c2c(=O)c3ccc(O)c(O)c3oc12,-0.8,-6.4,-2.3,32.0*,x,2.0
CC(C)Oc1ccc(CN2CCCC(CO)(Cc3ccc(F)cc3)C2)cc1 (stereo unspecified),-1.1,-3.4,0.8,182.9,x,0.0
Cc1cc(C=C2C(=O)c3ccccc3C2=O)c(C)n1-c1ccc(Cl)cc1,0.9,-6.7,u,x,61.4*,x
Cc1ccc(S(=O)(=O)N2CCC(C(=O)OCC(=O)NCCc3ccccc3)CC2)cc1C,x,x,1.2,926.2,x,1.0
Cc1ccc(SCC(=O)O/N=C(\N)c2cccnc2)cc1,0.1,-6.9,0.1,302.9,x,2.0
Oc1ccc(NC(=S)N=Nc2c(O)[nH]c3ccccc23)cc1,-1.2,-5.2,-25.9*,287.6,2.3,3.0
Nc1nc(SCC(=O)N2N=C3/C(=C/c4ccco4)CCCC3C2c2ccco2)n[nH]1 (stereo unspecified),-1.0,-9.7,3.3,203.2,-4.9,0.0
CC(=O)c1ccc(NC(=O)c2ccc(NC(=O)c3ccco3)cc2)cc1,0.8,1.1,0.3,179.0,x,77.0*
Nc1nc(-c2ccccc2)cn1N,1.8,2.2,2.3,208.1,-21.0,0.0
CCCn1c(O)c(N=Nc2ccc3ccccc3n2)c2ccccc21,2.1,-2.3,-7.8,239.2,62.6*,6.0
SMILES,C-LANA FP,Keap1-Nrf2 PPI,MEX-5 binding,T cell modulator,EBV gp42 inh,GRK2 aptamer HTS
Oc1ccc(N=C/C=C/c2cccc(Br)c2)cc1-c1nc2ccccc2s1,0.1,-2.7,1.5,663.4,-11.8,85.0*
CC(C)CCOCC(O)CCC(=O)NNC(=S)Nc1ccccc1 (stereo unspecified),1.7,1.3,0.2,857.1,-18.4,2.0
O=C(Nc1cccc(NC(=O)C2CC2)n1)C1CC1,-0.2,4.7,-4.2,114.5,5.2,8.0
CC(=NC1CCCC1)c1c(C)[nH]n(-c2nc3ccccc3s2)c1=O,-2.3,-13.3,-43.1*,450.4,-58.9,4.0
CCN1C(=O)/C(=C/c2c(C)nn(C)c2C)SC1=S,0.9,-15.0,-30.2*,253.8,-2.3,0.0
Cc1ccccc1OCCC(=O)N(Cc1ccccc1)c1c(N)n(Cc2ccccc2)c(=O)[nH]c1=O,0.5,-2.8,-2.9,500.7,x,0.0
O=C1c2cccc3c([N+](=O)[O-])ccc(c23)C(=O)N1Cc1cccnc1,1.6,u,-14.7,x,122.6*,x
Cc1c(NC(=O)c2cc(-c3ccccc3O)on2)c(=O)n(-c2ccccc2)n1C,0.6,1.3,-6.5,95.2,11.9,0.0
CC(C)CCn1c(O)c(N=Nc2ccccn2)c2ccccc21,-0.9,0.0,-12.5,210.0,4.2,3.0
CC(=O)N=c1c(C#N)cc2c(=O)n3cccc(C)c3nc2n1CCCOC(C)C,x,x,-26.3*,620.6,2.5,2.0
Cc1ccc(Cl)c2c1=NC(=O)C=2c1[nH]c(=S)[nH]c1O,-0.9,2.0,-45.1*,196.8,1.3,x
CN(C)c1ccnc(SCc2ccccc2Cl)c1C#N,-1.3,0.2,2.1,456.7,6.1,2.0
COC1=C(N)C(=O)c2nc(-c3nc(C(=O)O)c(C)c(-c4ccc(OC)c(OC)c4O)c3N)ccc2C1=O,x,x,x,438.7,0.2,66.0*
C#CCOC(=O)/C(=C/C=C/c1ccccc1)NC(=O)c1ccccc1,2.5,-4.0,0.1,490.7,60.6*,5.0
O=C1CSC(=S)N1/N=C/c1cc(Br)c(O)c(Br)c1,-22.0,-262.9,-32.8*,845.6,x,12.0
CCN(CC)CCCNC(=O)CCC(=O)NNc1nc2ccccc2c2nc(C)nn12,-2.3,1.2,-54.1*,526.8,-5.7,2.0
COc1ccc(C(=O)Oc2ccc(Br)cc2C(=S)N2CCOCC2)cc1,0.9,-4.4,0.6,181.7,x,0.0
CS(=O)(=O)N1N=C(c2ccccc2)CC1c1ccc2c(c1)OCO2 (stereo unspecified),1.8,-15.0,4.4,i,90.9*,0.0
CCCCCn1c(SCCc2ccccc2)nc2c1c(=O)[nH]c(=O)n2C,-1.4,1.6,2.0,181.9,-20.8,0.0
O=S(=O)(O)c1cc(O)c2cc(Nc3ccccc3)ccc2c1,93.1*,0.1,x,x,x,x
